Values after ≈ are worked out from the molar mass of the structure shown.
How the values were obtained:
Bacillus subtilis = assay: Antimicrobial activity against Bacillus subtilis DSM 347 after 22 hrs by resazurin dye based spectrophotometry; format: functional; details: DSM 347, 22 h
In short: (§1)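 2-fold broth microdilution in Mueller–Hinton medium; peptide stocks 1024 μg/mL in 50% ethanol. Exponential-phase cultures diluted to OD550 0.2, then 1:100 (B. subtilis) or 1:1000 (E. coli), giving 5 × 10^5 CFU/mL per well. Incubated 22 h, 37 °C, static; then resazurin (0.2 mg/mL solution) added for 2 h at 37 °C, read visually and spectrophotometrically. Tested in both photoforms.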

Escherichia coli = assay: Antimicrobial activity against Escherichia coli DSM 1103 after 22 hrs by resazurin dye based spectrophotometry; format: functional; details: DSM 1103, 22 h; in short: as §1
[1] = Selective ratio of HC50 for human RBC to IC50 for human HeLa cells; format: toxicity; details: human red blood cells versus HeLa cells
In short: (§2)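 Ratio of HC50 (RBC) to HeLa IC50 or to MIC against B. subtilis or E. coli; values measured in mg/mL and recalculated to μM, 2-fold dilution without curve fitting, accuracy within a factor of 2.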

HeLa = assay: Cytotoxicity against human HeLa cells assessed as reduction in cell viability after 24 hrs by MTT assay; format: functional, cell-based
In short: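 HeLa cells seeded at about 5 × 10^4 cells/mL in DMEM with 10% FBS, 2 mM glutamine, gentamicin; 24 h adaptation (37 °C, 5% CO2), then 24 h peptide exposure. MTT 4 h, formazan in DMSO read at 570 nm. 2-fold series 256–0.5 (open) or 512–1 μg/mL (closed), four repetitions; IC50 extrapolated from killing curves. Closed form handled in dim light.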

[2] = Hemolytic activity against human RBC assessed as hemolysis after 30 mins by colorimetric method; format: ADME, cell-based, Erythrocyte; details: human red blood cells (erythrocytes)
In short: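 Human erythrocytes washed twice in isotonic 172 mM Tris-HCl, pH 7.6; peptides dissolved in DMSO, diluted in buffer, two independent 10-step 2-fold series from 256 or 192 μg/mL. HC50 extrapolated as 50% hemolysis concentration.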

[3] = Therapeutic index, ratio of HC50 for human RBC to MIC for Bacillus subtilis DSM 347; format: toxicity; details: human red blood cells versus Bacillus subtilis DSM 347; in short: as §2
[4] = Therapeutic index, ratio of HC50 for human RBC to MIC for Escherichia coli DSM 1103; format: toxicity; details: human red blood cells versus Escherichia coli DSM 1103; in short: as §2

| SMILES | MIC (Bacillus subtilis) | MIC (Escherichia coli) | selectivity ratio [1] | IC50 (HeLa) | HC50 at 0.5 h [2] | selectivity ratio [3] | selectivity ratio [4] |
| --- | --- | --- | --- | --- | --- | --- | --- |
| Cc1sc2cc1C1=C(CCC1)c1cc(sc1C)C(=O)[C@H]1CCCN1C(=O)[C@H](CCCCN)NC(=O)[C@H](C13CC4CC(CC(C4)C1)C3)NC(=O)[C@H](CCCN)NC(=O)[C@@H]1CCCN1C(=O)[C@@H](Cc1ccccc1)NC(=O)[C@H](CCCN)NC(=O)[C@H](C13CC4CC(CC(C4)C1)C3)NC(=O)[C@H](CCCN)NC2=O | 3 µM (≈ 4.44 µg/mL) | 16 µM (≈ 23.7 µg/mL) | 0.1 | 11 µM | 1 µM | 0.3 | 0.1 |
| Cc1sc2cc1C1=C(CCC1)c1cc(sc1C)C(=O)[C@H]1CCCN1C(=O)[C@H](CC(C)C)NC(=O)[C@H](CCCNC(=N)N)NC(=O)[C@H](C(C)C)NC(=O)[C@@H]1CCCN1C(=O)[C@@H](Cc1ccccc1)NC(=O)[C@H](CC(C)C)NC(=O)[C@H](CCCNC(=N)N)NC(=O)[C@H](C(C)C)NC2=O | 3 µM (≈ 4.09 µg/mL) | 35 µM (≈ 47.8 µg/mL) | 0.5 | 4 µM | 2 µM | 0.7 | 0.1 |
| Cc1sc2cc1C1=C(CCC1)c1cc(sc1C)C(=O)[C@H]1CCCN1C(=O)[C@H]([C@H](O)C(C)C)NC(=O)[C@H](CCCN)NC(=O)[C@H](C(C)C)NC(=O)[C@@H]1CCCN1C(=O)[C@@H](Cc1ccccc1)NC(=O)[C@H](C(C)C)NC(=O)[C@H](CCCN)NC(=O)[C@H](C(C)C)NC2=O | 2 µM (≈ 2.57 µg/mL) | 100 µM (≈ 128 µg/mL) | 1.3 | 31 µM | 39 µM | 25 | 0.4 |
| CC[C@H](C)[C@@H]1NC(=O)C2=CC3=C4CCCC4=C4C=C(S[C@]4(C)[C@@]3(C)S2)C(=O)[C@H]2CCCN2C(=O)[C@H]([C@@H](C)CC)NC(=O)[C@H](CCCN)NC(=O)[C@H](CC(C)C)NC(=O)[C@H](CC(C)C)N(C)C(=O)[C@@H](Cc2ccccc2)NC(=O)[C@H]([C@@H](C)CC)NC(=O)[C@H](CCCN)NC1=O | 3 µM (≈ 4.02 µg/mL) | 191 µM (≈ 256 µg/mL) | 1.1 | 25 µM | 27 µM | 9 | 0.1 |
| Cc1sc2cc1C1=C(CCC1)c1cc(sc1C)C(=O)[C@H]1CCCN1C(=O)[C@H](CC(C)C)NC(=O)[C@H](CCCCN)NC(=O)[C@H](C(C)C)NC(=O)[C@H](CCCCN)N(C)C(=O)[C@@H](Cc1ccccc1)NC(=O)[C@H](CC(C)C)NC(=O)[C@H](CCCCN)NC(=O)[C@H](C(C)C)NC2=O | 3 µM (≈ 4.06 µg/mL) | 47 µM (≈ 63.6 µg/mL) | 1.3 | 3 µM | 4 µM | 1.3 | 0.1 |
| Cc1sc2cc1C1=C(CCC1)c1cc(sc1C)C(=O)[C@H]1CCCN1C(=O)[C@H](CC(C)C)NC(=O)[C@H](CCCN)NC(=O)[C@H](C(C)C)NC(=O)[C@@H]1CCCN1C(=O)[C@@H](Cc1ccccc1)NC(=O)[C@H](CC(C)C)NC(=O)[C@H](CCCN)NC(=O)[C@H](CCCN)NC2=O | 2 µM (≈ 2.59 µg/mL) | 25 µM (≈ 32.4 µg/mL) | 2 | 6 µM | 12 µM | 6 | 0.5 |
| Cc1sc2cc1C1=C(CCC1)c1cc(sc1C)C(=O)[C@H]1CCCN1C(=O)[C@H](C(C)C)NC(=O)[C@H](CCCN)NC(=O)[C@H](C(C)C)NC(=O)[C@@H]1CCCN1C(=O)[C@@H](Cc1ccccc1)NC(=O)[C@H](C(C)C)NC(=O)[C@H](CCCN)NC(=O)[C@H]([C@H](O)C(C)C)NC2=O | 2 µM (≈ 2.57 µg/mL) | 100 µM (≈ 128 µg/mL) | 2.2 | 25 µM | 56 µM | 28 | 0.6 |
| CC(C)C[C@@H]1NC(=O)[C@H](CCCN)NC(=O)[C@H](C)NC(=O)C2=CC3=C4CCCC4=C4C=C(S[C@]4(C)[C@@]3(C)S2)C(=O)[C@H]2CCCN2C(=O)[C@H](C)NC(=O)[C@H](CCCN)NC(=O)[C@H](C(C)C)NC(=O)[C@@H]2CCCN2C(=O)[C@@H](Cc2ccccc2)NC1=O | 40 µM (≈ 48.4 µg/mL) | 212 µM (≈ 257 µg/mL) | 1.7 | 106 µM | 175 µM | 4.4 | 0.8 |
| CC(C)C[C@@H]1NC(=O)[C@H](CCCCN)NC(=O)[C@H](C(C)C)NC(=O)C2=CC3=C4CCCC4=C4C=C(S[C@]4(C)[C@@]3(C)S2)C(=O)[C@H]2CCCN2C(=O)[C@H](CC(C)C)NC(=O)[C@H](CCCCN)NC(=O)[C@H](C(C)C)NC(=O)[C@H](CCCCN)NC(=O)[C@H](CC(C)C)NC(=O)[C@@H]2CCCN2C(=O)[C@@H](Cc2ccccc2)NC(=O)[C@H](C(C)C)NC(=O)[C@H](CCCCN)NC1=O | 1 µM (≈ 1.78 µg/mL) | 36 µM (≈ 64 µg/mL) | 1.3 | 28 µM | 37 µM | 37 | 1 |
| CC(C)[C@@H]1NC(=O)[C@H](CCCN)NC(=O)[C@H]([C@H](O)C(C)C)NC(=O)C2=CC3=C4CCCC4=C4C=C(S[C@]4(C)[C@@]3(C)S2)C(=O)[C@H]2CCCN2C(=O)[C@H](C(C)C)NC(=O)[C@H](CCCN)NC(=O)[C@H](C(C)C)NC(=O)[C@@H]2CCCN2C(=O)[C@@H](Cc2ccccc2)NC1=O | 13 µM (≈ 16.7 µg/mL) | 200 µM (≈ 257 µg/mL) | 1.2 | 300 µM | 351 µM | 27 | 1.8 |
| Cc1sc2cc1C1=C(CCC1)c1cc(sc1C)C(=O)[C@H]1CCCN1C(=O)[C@H](C(C)C)NC(=O)[C@H](CCCN)NC(=O)[C@H](C(C)C)NC(=O)[C@@H]1CCCN1C(=O)[C@@H](Cc1ccccc1)NC(=O)[C@H](C(C)C)NC(=O)[C@H](CCCN)NC(=O)[C@H](CC(=O)NC(C)C)NC2=O | 3 µM (≈ 3.93 µg/mL) | 98 µM (≈ 128 µg/mL) | 2.3 | 66 µM | 153 µM | 51 | 1.6 |
| CC(C)C[C@@H]1NC(=O)[C@H](CCCN)NC(=O)[C@H](CCCN)NC(=O)C2=CC3=C4CCCC4=C4C=C(S[C@]4(C)[C@@]3(C)S2)C(=O)[C@H]2CCCN2C(=O)[C@H](CC(C)C)NC(=O)[C@H](CCCN)NC(=O)[C@H](C(C)C)NC(=O)[C@@H]2CCCN2C(=O)[C@@H](Cc2ccccc2)NC1=O | 3 µM (≈ 3.89 µg/mL) | 12 µM (≈ 15.5 µg/mL) | 1.4 | 12 µM | 17 µM | 5.7 | 1.4 |
| Cc1sc2cc1C1=C(CCC1)c1cc(sc1C)C(=O)[C@H]1CCCN1C(=O)[C@H](C(C)C)NC(=O)[C@H](CCCCN)NC(=O)[C@H](C(C)C)NC(=O)[C@H](CC(C)C)NC(=O)[C@@H](CCCCN)NC(=O)[C@@H]1CCCN1C(=O)[C@@H](Cc1ccccc1)NC(=O)[C@H](C(C)C)NC(=O)[C@H](CCCCN)NC(=O)[C@H](CC(C)C)NC(=O)[C@H](CCCCN)NC(=O)[C@H](C(C)C)NC2=O | 1 µM (≈ 1.76 µg/mL) | 9 µM (≈ 15.9 µg/mL) | 0.3 | 3 µM | 1 µM | 1 | 0.1 |
| CC(C)[C@@H]1NC(=O)[C@H](CCCN)NC(=O)[C@H]([C@H](O)C(C)C)NC(=O)C2=CC3=C4CCCC4=C4C=C(S[C@]4(C)[C@@]3(C)S2)C(=O)[C@H]2CCCN2C(=O)[C@H](C(C)C)NC(=O)[C@H](CCCN)NC(=O)[C@H]([C@H](O)C(C)C)NC(=O)[C@@H]2CCCN2C(=O)[C@@H](Cc2ccccc2)NC1=O | 12 µM (≈ 15.8 µg/mL) | 195 µM (≈ 256 µg/mL) | 0.5 | 293 µM | 160 µM | 13.3 | 0.8 |

Source: ChEMBL document CHEMBL4257585, “Structure-Activity Relationships of Photoswitchable Diarylethene-Based β-Hairpin Peptides as Membranolytic Antimicrobial and Anticancer Agents” (J Med Chem, 2018)
